Test results published in ChEMBL document CHEMBL1127729, “Synthesis and pharmacological evaluation of phenylacetamides as sodium-channel blockers” (J Med Chem, 1994).

Assays:
Rattus norvegicus [1] = species: Rattus norvegicus; experiment: In vitro inhibition of veratridine induced LDH release in rat embryos; assay type: functional
Method in brief: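 Rat embryo cortical neuron cultures, 17–18 days old, given compound together with 100 μM veratridine in HEPES saline (pH 7.4) for 10 min. Medium was then replaced by serum-free medium. LDH in medium taken 1 day later, read kinetically as A340 decline of NADH after pyruvate addition at 37 °C.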

[2] = biological target: Sodium channel protein type 2 subunit alpha (Rattus norvegicus, UniProt P04775); experiment: Inhibition of veratridine-induced Na+ influx in chinese hamster ovary cells expressing alpha subunit of rat brain type voltage-gated sodium channel type 2; assay type: functional
Method in brief: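 CNaIIA-1 cells (CHO-K1 transfected with rat brain IIA α subunit cDNA) in choline-based KRH buffer, pH 7.4. Compound at 0.01–100 μM final, added with 30 μM veratridine plus α-scorpion venom, 11 min at 37 °C. Cell-retained radioactivity counted after Triton lysis; IC50 determined.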

[3] = biological target: Sodium channel alpha subunits; brain (Types I, II, III) (Rattus norvegicus, UniProt P04775+P04774+P08104); experiment: Inhibition of [3H]- batrachotoxin binding to sodium channel in rat neocortical membrane; assay type: cell membranes
Rattus norvegicus [4] = species: Rattus norvegicus; experiment: In vitro inhibition of hypoxic-mediated cell injury in Dawley fetal rat brain

Sodium channel protein type 2 subunit alpha, sequence (P04775 whole entry): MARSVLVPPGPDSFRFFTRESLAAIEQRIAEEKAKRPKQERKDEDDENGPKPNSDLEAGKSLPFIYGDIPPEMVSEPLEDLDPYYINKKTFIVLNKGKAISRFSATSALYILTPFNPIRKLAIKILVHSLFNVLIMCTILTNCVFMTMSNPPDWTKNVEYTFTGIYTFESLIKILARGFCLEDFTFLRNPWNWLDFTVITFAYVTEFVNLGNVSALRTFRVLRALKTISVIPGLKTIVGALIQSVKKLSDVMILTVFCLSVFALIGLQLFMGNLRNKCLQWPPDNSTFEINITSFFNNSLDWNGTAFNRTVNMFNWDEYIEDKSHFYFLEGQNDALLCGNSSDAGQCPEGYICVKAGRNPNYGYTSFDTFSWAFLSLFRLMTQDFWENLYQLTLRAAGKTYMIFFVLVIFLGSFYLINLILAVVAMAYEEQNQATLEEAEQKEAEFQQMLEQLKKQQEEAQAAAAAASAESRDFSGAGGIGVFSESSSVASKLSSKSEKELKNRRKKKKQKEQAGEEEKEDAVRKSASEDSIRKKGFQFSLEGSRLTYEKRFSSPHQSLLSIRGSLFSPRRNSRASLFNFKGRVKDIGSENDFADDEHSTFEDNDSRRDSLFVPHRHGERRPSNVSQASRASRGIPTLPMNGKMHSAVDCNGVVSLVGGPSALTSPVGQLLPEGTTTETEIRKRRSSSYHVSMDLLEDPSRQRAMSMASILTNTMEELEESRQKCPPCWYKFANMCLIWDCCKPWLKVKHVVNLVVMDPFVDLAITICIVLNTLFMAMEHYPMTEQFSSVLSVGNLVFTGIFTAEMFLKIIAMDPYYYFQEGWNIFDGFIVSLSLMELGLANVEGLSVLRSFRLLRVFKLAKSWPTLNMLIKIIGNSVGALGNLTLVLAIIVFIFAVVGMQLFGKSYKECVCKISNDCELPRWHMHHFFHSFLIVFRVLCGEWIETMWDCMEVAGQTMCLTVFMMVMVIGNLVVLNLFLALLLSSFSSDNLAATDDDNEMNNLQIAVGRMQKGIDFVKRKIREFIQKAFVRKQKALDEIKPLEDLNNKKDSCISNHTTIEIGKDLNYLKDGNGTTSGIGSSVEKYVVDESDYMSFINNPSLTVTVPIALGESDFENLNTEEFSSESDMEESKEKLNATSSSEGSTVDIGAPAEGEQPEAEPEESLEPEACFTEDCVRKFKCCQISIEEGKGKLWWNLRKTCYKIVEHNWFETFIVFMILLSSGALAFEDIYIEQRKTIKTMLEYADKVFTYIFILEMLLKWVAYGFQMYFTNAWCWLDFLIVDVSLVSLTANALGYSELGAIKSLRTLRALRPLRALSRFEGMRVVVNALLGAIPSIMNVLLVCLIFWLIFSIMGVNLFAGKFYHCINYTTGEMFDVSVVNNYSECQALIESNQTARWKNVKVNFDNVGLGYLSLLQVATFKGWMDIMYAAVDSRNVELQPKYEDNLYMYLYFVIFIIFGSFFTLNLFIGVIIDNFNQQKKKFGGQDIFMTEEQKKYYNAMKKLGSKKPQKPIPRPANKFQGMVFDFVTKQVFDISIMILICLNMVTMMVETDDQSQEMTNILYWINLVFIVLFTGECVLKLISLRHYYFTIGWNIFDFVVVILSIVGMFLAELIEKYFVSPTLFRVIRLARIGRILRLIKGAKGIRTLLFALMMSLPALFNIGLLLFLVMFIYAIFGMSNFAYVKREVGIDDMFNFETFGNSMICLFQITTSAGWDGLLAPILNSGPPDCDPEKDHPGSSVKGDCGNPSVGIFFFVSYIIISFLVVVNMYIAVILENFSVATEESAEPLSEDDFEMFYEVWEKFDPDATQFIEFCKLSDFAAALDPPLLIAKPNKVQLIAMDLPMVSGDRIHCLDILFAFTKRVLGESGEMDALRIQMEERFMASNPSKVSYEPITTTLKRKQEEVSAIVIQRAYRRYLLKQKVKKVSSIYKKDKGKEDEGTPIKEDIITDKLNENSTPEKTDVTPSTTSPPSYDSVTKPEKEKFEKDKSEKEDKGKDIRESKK

| Compound | IC50 (Rattus norvegicus [1]) | IC50 [2] | Ki [3] | IC50 (Rattus norvegicus [4]) |
| --- | --- | --- | --- | --- |
| Fc1ccc(C(c2ccc(F)cc2)N2CCN(C/C=C/c3ccccc3)CC2)cc1 [FLUNARIZINE] | 2 µM |  |  |  |
| COc1ccc(C(C(=O)NCCCN2C(C)CCCC2C)c2ccc(OC)cc2)cc1 (centres undefined) |  | 3.1 µM | 1 µM |  |
| CC1CCCC(C)N1CCCNC(=O)C1c2ccccc2-c2ccccc21 (centres undefined) | > 30 µM | 29 µM | 2.3 µM | 51 µM |
| CC1CCCC(C)N1CCCN1C(=O)CC(c2ccccc2)(c2ccccc2)C1=O (centres undefined) |  | 3.6 µM | 1 µM |  |
| CC1CCCC(C)N1CCCNC(=O)C(c1ccc(F)cc1)c1ccc(F)cc1 (centres undefined) |  | 5.8 µM | 0.13 µM |  |
| CC1CCCC(C)N1CCCNC(=O)C(c1ccccc1Cl)c1ccccc1Cl (centres undefined) | 6 µM | 3.5 µM | 0.073 µM | 4.8 µM |
| CC1CCCC(C)N1CCCNC(=O)C1c2ccccc2Oc2ccccc21 (centres undefined) |  | 13 µM | 0.41 µM |  |
| Cc1cccc(C)c1NC(=O)CN1CCN(CCCC(c2ccc(F)cc2)c2ccc(F)cc2)CC1 [LIDOFLAZINE] |  | 2.4 µM | 0.077 µM |  |
| CC1CCCC(C)N1CCCNC(=O)C(c1ccccc1)c1ccccc1 (centres undefined) | 5 µM | 2.7 µM | 0.26 µM | 89 µM |
| CC1CCCC(C)N1CCCNC(=O)N(c1ccccc1)c1ccccc1 (centres undefined) | > 30 µM |  |  | > 100 µM |
| CC1CCCC(C)N1CCCNC(=O)C(c1ccc(Cl)cc1)c1ccc(Cl)cc1 (centres undefined) |  | 4.5 µM | 0.11 µM |  |
| CC1CCCC(C)N1CCCNC(=O)C1(c2ccccc2)CCCCC1 (centres undefined) | 12 µM | 4.3 µM | 0.38 µM | 61 µM |
| CC1CCCC(C)N1CCCNC(=O)Cc1ccccc1 (centres undefined) | > 30 µM | > 100 µM | 21 µM | > 100 µM |
| CC1CCCC(C)N1CCCNC(=O)Cc1cccc2ccccc12 (centres undefined) |  | > 100 µM | 6.9 µM |  |
| COc1ccc(C(C(=O)NCCCN2C(C)CCCC2C)c2ccc(OC)c3ccccc23)c2ccccc12 (centres undefined) |  | 13 µM | 0.24 µM |  |
